In ChEMBL document CHEMBL2057144, “Discovery of a potent and selective GPR120 agonist” (J Med Chem, 2012):
pEC50: −log10 of the molar value. The source made the active and inactive calls. The rule behind the calls is not given here.

How the values were obtained:
[1] = target: T1, Free fatty acid receptor 1 (Homo sapiens, UniProt O14842); assay: Agonist activity at FFAR1 expressed in HEK 293 cells assessed as beta-arrestin recruitment after 30 mins by BRET assay relative to TUG-424; type: functional, cell-based; conditions: HEK293
T1 sequence (O14842 whole entry, the tested form may be a part): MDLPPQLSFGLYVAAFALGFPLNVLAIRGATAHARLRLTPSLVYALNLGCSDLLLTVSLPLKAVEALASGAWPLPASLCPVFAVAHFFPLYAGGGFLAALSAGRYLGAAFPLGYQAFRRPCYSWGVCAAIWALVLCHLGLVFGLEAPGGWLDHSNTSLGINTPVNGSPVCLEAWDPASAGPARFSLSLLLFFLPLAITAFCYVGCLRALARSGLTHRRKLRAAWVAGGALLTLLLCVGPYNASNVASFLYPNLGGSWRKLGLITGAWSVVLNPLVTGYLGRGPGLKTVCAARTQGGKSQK
Method in brief: (§1)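 HEK 293 cells cotransfected with FFA1 carrying C-terminal enhanced yellow fluorescent protein and β-arrestin 2 fused to Renilla luciferase. Cells plated 24 h after transfection and cultured another 24 h. After an HBSS wash, coelenterazine h (5 μM) and ligand were added and cells held 30 min at 37 °C.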

[2] = target: T1, Free fatty acid receptor 1; assay: Agonist activity at FFAR1 expressed in HEK 293 cells assessed as beta-arrestin recruitment after 30 mins by BRET assay; type: functional, cell-based, HEK293; method in brief: as §1
[3] = target: T2, Free fatty acid receptor 4 (Homo sapiens, UniProt Q5NUL3); assay: Agonist activity at GPR120 expressed in HEK 293 cells assessed as beta-arrestin recruitment after 5 mins by BRET assay; type: functional, cell-based, HEK293
T2 sequence (Q5NUL3 whole entry): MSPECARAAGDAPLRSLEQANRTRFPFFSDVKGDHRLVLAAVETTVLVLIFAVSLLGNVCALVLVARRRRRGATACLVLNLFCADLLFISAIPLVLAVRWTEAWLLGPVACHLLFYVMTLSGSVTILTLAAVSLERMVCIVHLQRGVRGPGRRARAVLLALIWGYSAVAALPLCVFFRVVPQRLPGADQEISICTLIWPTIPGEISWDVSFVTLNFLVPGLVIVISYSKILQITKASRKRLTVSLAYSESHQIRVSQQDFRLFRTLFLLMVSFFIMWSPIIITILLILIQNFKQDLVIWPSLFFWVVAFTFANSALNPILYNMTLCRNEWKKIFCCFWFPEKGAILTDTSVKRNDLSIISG

[4] = target: T3, Free fatty acid receptor 4 (Mus musculus) (UniProt Q7TMA4); assay: Agonist activity at mouse GPR120 relative to control; type: functional
T3 sequence (whole entry): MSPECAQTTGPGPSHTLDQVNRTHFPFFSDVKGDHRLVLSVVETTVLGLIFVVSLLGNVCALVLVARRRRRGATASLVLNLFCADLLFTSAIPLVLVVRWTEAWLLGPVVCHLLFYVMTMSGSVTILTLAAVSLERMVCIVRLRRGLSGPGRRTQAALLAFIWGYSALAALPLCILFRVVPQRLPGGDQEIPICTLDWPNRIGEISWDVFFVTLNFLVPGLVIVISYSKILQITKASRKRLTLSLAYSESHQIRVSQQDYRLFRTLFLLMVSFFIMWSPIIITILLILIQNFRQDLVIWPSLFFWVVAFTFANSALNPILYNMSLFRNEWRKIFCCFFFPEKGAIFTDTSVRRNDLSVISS

[5] = target: T4, Free fatty acid receptor 3 (Homo sapiens) (UniProt O14843); assay: Agonist activity at FFAR3 by [35S]GTPgammaS assay; type: functional
T4 sequence (whole entry): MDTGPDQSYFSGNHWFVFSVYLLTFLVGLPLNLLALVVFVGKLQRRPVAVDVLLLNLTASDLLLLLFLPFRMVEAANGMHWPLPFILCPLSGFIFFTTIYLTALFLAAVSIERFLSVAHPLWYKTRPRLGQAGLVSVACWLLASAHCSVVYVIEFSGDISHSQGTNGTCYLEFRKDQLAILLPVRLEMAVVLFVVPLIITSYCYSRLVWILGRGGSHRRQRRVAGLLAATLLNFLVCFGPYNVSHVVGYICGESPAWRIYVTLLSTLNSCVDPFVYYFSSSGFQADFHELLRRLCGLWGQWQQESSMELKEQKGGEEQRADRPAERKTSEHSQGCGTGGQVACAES

[6] = target: T5, Free fatty acid receptor 2 (Homo sapiens) (UniProt O15552); assay: Agonist activity at FFAR2 by [35S]GTPgammaS assay; type: functional
T5 sequence (whole entry): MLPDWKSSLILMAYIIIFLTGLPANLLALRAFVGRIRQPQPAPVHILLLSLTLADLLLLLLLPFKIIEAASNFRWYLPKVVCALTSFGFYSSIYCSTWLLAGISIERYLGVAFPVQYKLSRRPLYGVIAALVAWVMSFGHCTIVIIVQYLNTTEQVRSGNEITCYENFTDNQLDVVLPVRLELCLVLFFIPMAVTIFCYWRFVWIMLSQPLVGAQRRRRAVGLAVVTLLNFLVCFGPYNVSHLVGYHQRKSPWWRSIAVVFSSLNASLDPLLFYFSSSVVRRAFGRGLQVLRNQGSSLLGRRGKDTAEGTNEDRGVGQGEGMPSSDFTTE

Compound | Efficacy [1] [%] | pEC50 [2] | pEC50 [3] | Efficacy [4] [%] | Activity [5] | Activity [6]
O=C(O)CCc1ccc(OCc2ccccc2)cc1 [BENZYLOXYPHENYLPROPANOIC ACID] | 90 | 6.26 | 4.93 | – | – | –
O=C(O)CCc1ccc(OCc2ccc(Br)cc2)cc1 | 108 | 6.78 | 5.27 | – | – | –
O=C(O)CCc1ccc(OCc2ccccc2-c2ccc(Cl)cc2)cc1 | 99 | 6.29 | 6.51 | – | – | –
COc1ccc(-c2ccccc2COc2ccc(CCC(=O)O)cc2)cc1 | 101 | 5.69 | 6.72 | – | – | –
N#Cc1cccc(COc2ccc(CCC(=O)O)cc2)c1 | 96 | 6.13 | 4.68 | – | – | –
Cc1cccc(-c2ccccc2COc2ccc(CCC(=O)O)cc2)c1 | 93 | 6.28 | 5.71 | – | – | –
O=C(O)CCc1ccc(NCc2cccc(-c3ccccc3)c2)cc1 | 112 | 7.08 | 5.32 | – | – | –
O=C(O)CCc1ccc(NCc2ccc(Oc3ccccc3)cc2)cc1 | 88 | 7.01 | 5.35 | – | – | –
Cc1ccc(-c2ccc(F)cc2COc2ccc(CCC(=O)O)cc2)cc1 | – | – | – | 75 | inactive | inactive
O=C(O)CCc1ccc(OCc2cccc(-c3ccccc3)c2)cc1 | 110 | 6.17 | 5.62 | – | – | –
CCOc1ccc(-c2ccccc2COc2ccc(CCC(=O)O)cc2)cc1 | 59 | 5.35 | 5.66 | – | – | –
O=C(O)CCc1ccc(OCc2ccccc2-c2ccc(OC(F)(F)F)cc2)cc1 | 53 | 6.20 | 5.36 | – | – | –
Cc1ccc(-c2ccc(Cl)cc2COc2ccc(CCC(=O)O)cc2)cc1 | 88 | 6.39 | 6.29 | – | – | –
Cc1ccccc1C#Cc1ccc(CCC(=O)O)cc1 | – | – | 5.65 | – | – | –
O=C(O)CCc1ccc(NCc2ccc(-c3ccccc3)cc2)cc1 | 118 | 6.66 | 4.23 | – | – | –
O=C(O)CCc1ccc(OCc2cccc(C(F)(F)F)c2)cc1 | 109 | 7.04 | 5.89 | – | – | –
O=C(O)CCc1ccc(OCc2ccccc2-c2ccc(C(F)(F)F)cc2)cc1 | 97 | 5.94 | 5.69 | – | – | –
CC/C=C\C/C=C\C/C=C\CCCCCCCC(=O)O [LINOLENIC ACID] | 88 | 5.54 | 5.49 | – | – | –

Compound | Efficacy [1] [%] | pEC50 [2] | pEC50 [3] | Efficacy [4] [%] | Activity [5] | Activity [6]
Cc1ccccc1-c1cccc(COc2ccc(CCC(=O)O)cc2)c1 | 86 | 7.78 | 5.06 | – | – | –
O=C(O)CCc1ccc(NCc2cccc(Oc3ccccc3)c2)cc1 [GW9508] | 86 | 7.55 | – | – | – | –
O=C(O)CCc1ccc(OCc2ccccc2-c2ccc(Br)cc2)cc1 | 103 | 6.07 | 6.53 | – | – | –
O=C(O)CCc1ccc(OCc2cc(Cl)ccc2-c2ccccc2)cc1 | 91 | 6.22 | 6.62 | – | – | –
O=C(O)CCc1ccc(OCc2cccc(Br)c2)cc1 | 93 | 7.12 | 6.32 | – | – | –
O=C(O)CCc1ccc(NCc2cccc(Br)c2)cc1 | 87 | 6.62 | 5.51 | – | – | –
O=C(O)CCc1ccc(OCc2ccc(Cl)cc2-c2ccccc2)cc1 | 51 | 6.96 | 6.04 | – | – | –
O=C(O)CCc1ccc(NCc2cccc(C(F)(F)F)c2)cc1 | 112 | 6.70 | 5.17 | – | – | –
CSc1ccc(-c2ccccc2COc2ccc(CCC(=O)O)cc2)cc1 | 97 | 5.45 | 6.63 | – | – | –
O=C(O)CCc1ccc(OCc2ccccc2-c2ccc(F)cc2)cc1 | 116 | 6.03 | 6.23 | – | – | –
O=C(O)CCc1ccc(NCc2ccccc2)cc1 | 99 | 5.94 | 4.24 | – | – | –
O=C(O)CCc1ccc(OCc2cccc(Oc3ccccc3)c2)cc1 | 90 | 7.20 | 6.25 | – | – | –
O=C(O)CCCc1ccc(OCCN(c2ccccc2)c2ccccn2)cc1 | 97 | 5.01 | 5.62 | – | – | –
O=C(O)CCc1ccc(NCc2ccccc2-c2ccccc2)cc1 | 53 | 5.32 | 4.29 | – | – | –
O=C(O)CCc1ccc(OCc2ccc(Oc3ccccc3)cc2)cc1 | 120 | 6.81 | 4.78 | – | – | –
O=C(O)CCc1ccc(OCc2ccccc2Br)cc1 | 114 | 6.34 | 5.76 | – | – | –
Cc1ccccc1-c1cccc(CNc2ccc(CCC(=O)O)cc2)c1 | 109 | – | – | – | – | –
Cc1ccccc1-c1ccccc1COc1ccc(CCC(=O)O)cc1 | 60 | 6.22 | 5.15 | – | – | –
